# Results from ChEMBL document CHEMBL2401620, “Molecular design, synthesis and biological evaluation of BP-O-DAPY and O-DAPY derivatives as non-nucleoside HIV-1 reverse transcriptase inhibitors” (Eur J Med Chem, 2013).
# What was measured:
# [1] = Selectivity index, ratio of CC50 for human MT4 cells to EC50 for HIV1 3B; format: toxicity, cell-based; conditions: read-out: Ratio CC50/EC50
# Procedure, shortened: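 SI is CC50 in mock-infected MT-4 cells divided by EC50 against HIV-1 IIIB. Both come from the same 5-day MTT assay, with serial 5-fold dilutions in triplicate wells.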
# [2] = Cytotoxicity against human MT4 cells after 5 days by MTT assay; format: cell-based
# Procedure, shortened: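 Mock-infected MT-4 cells at 6 × 10⁵ cells/mL received medium instead of virus, with serial 5-fold compound dilutions in triplicate. After 5 days, viability was read by MTT at 540 and 690 nm.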
# [3] = test system: Human immunodeficiency virus 2; test: Antiviral activity against HIV2 ROD infected in human MT4 cells assessed as inhibition of virus-induced cytopathic effect after 5 days by MTT assay; format: functional, organism-based; conditions: Human immunodeficiency virus 2, ISOLATE ROD, MT4, 120 h
# Procedure, shortened: (§1)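 MT-4 cells, spun 5 min at 220 g, resuspended at 6 × 10⁵ cells/mL, infected with virus stock at 100-300 CCID50. Serial 5-fold compound dilutions were added at the start, in triplicate wells. After 5 days, viability was read by MTT reduction at 540 and 690 nm.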
# [4] = test system: Human immunodeficiency virus 1; test: Antiviral activity against HIV1 RES056 expressing RT K103N/Y181C mutant infected in human MT4 cells assessed as inhibition of virus-induced cytopathic effect after 5 days by MTT assay; format: functional, organism-based; conditions: Human immunodeficiency virus 1, RES056, MT4, 120 h
# Procedure, shortened: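 MT-4 cells, exponentially growing, spun 5 min at 220 g and resuspended at 6 × 10⁵ cells/mL, then infected with 100-300 CCID₅₀ virus stock. Serial 5-fold compound dilutions were added from 10× stocks, in triplicate alongside mock-infected wells. Viability was read by MTT at 540 and 690 nm. EC₅₀ is the concentration giving 50% protection from cytopathic effect, using median OD of three wells.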
# [5] = test system: Human immunodeficiency virus 1; test: Antiviral activity against HIV1 3B infected in human MT4 cells assessed as inhibition of virus-induced cytopathic effect after 5 days by MTT assay; format: functional, organism-based; conditions: Human immunodeficiency virus 1, 3B, MT4, 120 h; procedure, shortened: as §1
# [6] = target: Human immunodeficiency virus type 1 reverse transcriptase (Human immunodeficiency virus 1, UniProt Q72547); test: Inhibition of recombinant wild type HIV1 RT using poly(rA)/oligo(dT)16 as template after 40 mins by spectrofluorometric analysis
# [7] = test system: Human immunodeficiency virus 1; test: Ratio of nevirapine EC50 to compound EC50 for HIV1 3B; format: functional
# [8] = test system: Human immunodeficiency virus 1; test: Ratio of delavirdine EC50 to compound EC50 for HIV1 3B; format: functional
# [9] = target: Human immunodeficiency virus type 1 reverse transcriptase (Human immunodeficiency virus 1, UniProt Q72547, K103N/Y181C); test: Inhibition of HIV RT K103N/Y181C mutant by cell based assay
# Procedure, shortened: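 Serial 5-fold compound dilutions in triplicate wells, with parallel mock-infected wells. After 5 days, viability was read by MTT reduction at 540 and 690 nm. The median OD of three wells gave EC₅₀, the concentration giving 50% protection from viral cytopathic effect.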
SMILES,selectivity ratio [1],CC50 at 120 h [2],EC50 [3],EC50 [4],EC50 [5],IC50 [6],Ratio EC50 [7],Ratio EC50 [8],EC50 [9]
Cc1ccc(C(=O)c2cc(Cl)ccc2Oc2ccnc(Nc3ccc(C#N)cc3)n2)cc1,< 1,1.71 µM,> 1.71 µM,> 1.71 µM,> 1.71 µM,–,–,–,–
Cc1cc(C)cc(C(=O)c2cc(Cl)ccc2Oc2ccnc(Nc3ccc(C#N)cc3)n2)c1,36,28.8 µM,> 28.8 µM,> 28.8 µM,0.79 µM,3.22 µM,–,–,–
Cc1ccccc1C(=O)c1cc(Cl)ccc1Oc1ccnc(Nc2ccc(C#N)cc2)n1,21,28.8 µM,> 28.8 µM,> 28.8 µM,1.36 µM,3.45 µM,–,–,–
COc1ccc(C(=O)c2ccccc2)c(Oc2ccnc(Nc3ccc(C#N)cc3)n2)c1,< 1,0.76 µM,> 0.76 µM,> 0.76 µM,> 0.76 µM,–,–,–,–
N#Cc1ccc(Nc2nccc(Oc3ccc(C(=O)c4ccc(O)cc4)cc3)n2)cc1,7,19.4 µM,> 19.4 µM,> 19.4 µM,2.72 µM,7.13 µM,–,–,–
N#Cc1ccc(Nc2nccc(Oc3ccc(OCc4ccccc4)cc3)n2)cc1,> 7,> 317 µM,> 317 µM,> 317 µM,46.1 µM,31 µM,–,–,–
COCCc1ccc(Oc2ccnc(Nc3ccc(C#N)cc3)n2)cc1,359,93.2 µM,≥ 46.2 µM,≥ 93.2 µM,0.26 µM,2.69 µM,–,–,–
Cc1ccc(C(=O)c2cc(Cl)ccc2Oc2cc(C)nc(Nc3ccc(C#N)cc3)n2)cc1,< 1,26.6 µM,> 26.6 µM,> 26.6 µM,> 26.6 µM,–,–,–,–
Cc1cc(C)cc(C(=O)c2cc(Cl)ccc2Oc2cc(C)nc(Nc3ccc(C#N)cc3)n2)c1,< 1,37.1 µM,> 37.1 µM,> 37.1 µM,> 37.1 µM,–,–,–,–
Cc1cc(Oc2ccc(Cl)cc2C(=O)c2ccccc2C)nc(Nc2ccc(C#N)cc2)n1,< 1,4.24 µM,> 4.24 µM,> 4.24 µM,> 4.24 µM,–,–,–,–
COc1ccc(C(=O)c2ccccc2)c(Oc2cc(C)nc(Nc3ccc(C#N)cc3)n2)c1,< 1,4.9 µM,> 4.9 µM,> 4.9 µM,> 4.9 µM,–,–,–,–
Cc1cc(Oc2ccc(C(=O)c3ccc(O)cc3)cc2)nc(Nc2ccc(C#N)cc2)n1,≤ 6,32 µM,> 32 µM,> 32 µM,≥ 5.18 µM,16.9 µM,–,–,–
Cc1cc(Oc2ccc(OCc3ccccc3)cc2)nc(Nc2ccc(C#N)cc2)n1,6,27.7 µM,> 27.7 µM,> 27.7 µM,4.31 µM,17.4 µM,–,–,–
COCCc1ccc(Oc2cc(C)nc(Nc3ccc(C#N)cc3)n2)cc1,18,13.8 µM,> 13.8 µM,> 13.8 µM,0.79 µM,11.6 µM,–,–,–
Cc1ccc(C(=O)c2cc(Cl)ccc2Oc2nc(Nc3ccc(C#N)cc3)ncc2C)cc1,< 1,≥ 0.83 µM,> 0.83 µM,> 0.83 µM,3.79 µM,–,–,–,–
Cc1cc(C)cc(C(=O)c2cc(Cl)ccc2Oc2nc(Nc3ccc(C#N)cc3)ncc2C)c1,9,13.4 µM,> 13.4 µM,> 13.4 µM,1.48 µM,3.06 µM,–,–,–
Cc1ccccc1C(=O)c1cc(Cl)ccc1Oc1nc(Nc2ccc(C#N)cc2)ncc1C,22,24.2 µM,> 24.2 µM,> 24.2 µM,1.09 µM,5.23 µM,–,–,–
COc1ccc(C(=O)c2ccccc2)c(Oc2nc(Nc3ccc(C#N)cc3)ncc2C)c1,≤ 2,7.42 µM,> 7.42 µM,> 7.42 µM,≥ 3.51 µM,–,–,–,–
Cc1cnc(Nc2ccc(C#N)cc2)nc1Oc1ccc(C(=O)c2ccc(O)cc2)cc1,> 82,> 296 µM,> 296 µM,> 296 µM,3.61 µM,5.21 µM,–,–,–
Cc1cnc(Nc2ccc(C#N)cc2)nc1Oc1ccc(OCc2ccccc2)cc1,29,170 µM,> 170 µM,> 170 µM,> 170 µM,–,–,–,–
COCCc1ccc(Oc2nc(Nc3ccc(C#N)cc3)ncc2C)cc1,> 6260,> 347 µM,> 347 µM,> 347 µM,0.06 µM,1.27 µM,1.8,1.8,–
CC(C)Nc1cccnc1N1CCN(C(=O)c2cc3cc(NS(C)(=O)=O)ccc3[nH]2)CC1 [DELAVIRDINE],–,> 36.2 µM,> 36.2 µM,> 36.2 µM,0.11 µM,–,–,–,–
O=C1Nc2ccc(Cl)cc2[C@@](C#CC2CC2)(C(F)(F)F)O1 [EFAVIRENZ],–,> 6.34 µM,> 6.34 µM,–,0.01 µM,–,–,–,–
Cc1ccnc2c1NC(=O)c1cccnc1N2C1CC1 [NEVIRAPINE],–,> 15 µM,> 15 µM,5.12 µM,–,–,–,–,–
Cc1cc(/C=C/C#N)cc(C)c1Nc1ccnc(Nc2ccc(C#N)cc2)n1 [RILPIVIRINE],–,–,–,–,–,–,–,–,0.0008 µM
Cc1cn([C@H]2C[C@H](N=[N+]=[N-])[C@@H](CO)O2)c(=O)[nH]c1=O [ZIDOVUDINE],> 14400,> 93.5 µM,0.01 µM,0.01 µM,0.01 µM,–,–,–,–
